Assay outcomes deposited in PubChem by several laboratories.
NR2E3 ag-1: activates human NR2E3 receptor; CHO-S Gal4-NCOR/VP16-NR2E3 two-hybrid, luciferase; Q9Y5X4; inhibition of corepressor binding, % at 3.98 µM; 0.35% of 360,000 active;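 active means inhibition above the mean of all tested compounds plus 3 SD, cut at about 70% in these data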;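 further: higher means lower luciferase signal from less NR2E3 corepressor binding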
Target sequence (Q9Y5X4 whole entry, looked up, the tested form may be a part): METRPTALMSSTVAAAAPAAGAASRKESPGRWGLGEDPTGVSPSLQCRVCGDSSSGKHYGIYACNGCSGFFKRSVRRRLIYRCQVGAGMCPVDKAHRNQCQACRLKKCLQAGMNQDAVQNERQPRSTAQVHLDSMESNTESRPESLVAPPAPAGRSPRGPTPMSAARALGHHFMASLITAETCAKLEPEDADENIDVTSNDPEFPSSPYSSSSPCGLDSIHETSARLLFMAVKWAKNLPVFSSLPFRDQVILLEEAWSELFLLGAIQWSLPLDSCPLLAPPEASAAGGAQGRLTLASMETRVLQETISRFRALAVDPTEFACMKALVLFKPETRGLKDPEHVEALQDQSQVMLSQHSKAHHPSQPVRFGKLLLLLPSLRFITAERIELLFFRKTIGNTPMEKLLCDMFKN
GalR3 antag: antagonists of human GalR3; O60755; HEK293 GalR3-CNG cAMP membrane potential fluorescence; galR3 body fused to GalR1 C-terminus; inhibition, % at 3 µM; 0.44% of 360,000 active;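 active means inhibition above the screen-wide average plus 3 SD, cut at about 13% in these data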;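 further: forskolin and galanin both at EC90 stimulate the cells; cAMP rise reported by CNG channel membrane potential dye signal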
NR2E3 ag-2: NR2E3 (human) agonism; inhibition of corepressor binding, % at 4.78 µM; Q9Y5X4; 0.12% of 320,000 active; AID 2300; GST-NR2E3/biotin-RetCOR TR-FRET, 1536-well;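 active means percent inhibition above the cutoff of mean plus 3 SD of all tested compounds, set per screening campaign, cut at about 20% in these data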
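Material – GST-tagged NR2E3 plus biotinylated RetCOR corepressor · Quantity – NR2E3 fusion 1.35 nM · Times – 5 h incubation at 4 °C · Medium – pH 7.5 Tris-based buffer · Technique – TR-FRET, Eu(K)-anti-GST donor, streptavidin-D2 acceptor, ex 340, em 617/671 nm · Benchmarks – high control biotin, low control 0.6% DMSO · Format – 1536-well plates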
PG9 binder: binds the HIV-1 gp120 antibody PG9. TR-FRET gp120-PG9 antibody binding. inhibition, % at 6.7 µM. 0.43% of 360,000 active; in the data active means inhibition above about 8.5%
Rev-erbA mod: modulators of human Rev-erb alpha DNA binding; Rev-erbα–FITC-DNA binding, fluorescence polarization, 90 min; activity, % at 10 µM; 0.79% of 370,000 active; AID 1259318; P20393;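 active means activity above about 14%, limit read from the data; passing the limit was not always enough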
PG9 binder conf: confirmation of small molecules binding HIV-1 gp120 antibody PG9 | shares compounds with PG9 binder | TR-FRET PG9 antibody binding, biochemical | inhibition, % at 6.7 µM | 90% of 1,500 active | AID 651571; in the data active means inhibition above about 9%
PGV04 Ab binding: binds control antibody PGV04 in PG9 binder counter-screen. inhibition, % at 6.7 µM. 95% of 1,500 active. shares compounds with PG9 binder. TR-FRET PGV04 antibody-gp120 binding, biochemical. AID 651604; in the data active means inhibition above about 9.5%
NR1D1 mod conf: confirmation of modulators of human Rev-erb alpha DNA binding | shares compounds with Rev-erbA mod | 61% of 3,000 active | activation, % at 25 µM | AID 1259319 | Rev-erb alpha FITC-DNA binding, fluorescence polarization, 90 min;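 active means activation at or above a set limit, or at least 3 SD above the negative control mean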
RORg DNA counter: affects RORgamma DNA binding in a Rev-erb alpha counter-screen; shares compounds with Rev-erbA mod; purified RORgamma protein-FITC-DNA binding, fluorescence polarization; IC50, µM; 8% of 910 active;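 active means Compounds whose fitted half-maximal concentration for disrupting protein-DNA binding is below 10 micromolar; the record names Rev-erb in its text, so the target is in doubt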
Hits are given with their value. This is a sample that favours compounds with a hit; in the whole collection about 1.8% have one here.

Screening Cc1ccccc1Nc1nn2c(=O)c3ccccc3nc2s1 returned NR2E3 ag-1 inactive, GalR3 antag inactive, NR2E3 ag-2 inactive, PG9 binder 35.9, Rev-erbA mod 37.2, PG9 binder conf 31.1, PGV04 Ab binding 47.1 and NR1D1 mod conf 18.6.
Screening O=C(CCCCCn1c(=S)[nH]c2ccc(N3CCOCC3)cc2c1=O)NCc1ccc(Cl)cc1 returned NR2E3 ag-1 inactive, GalR3 antag inactive, NR2E3 ag-2 inactive, PG9 binder 20.6, Rev-erbA mod 18.0, PG9 binder conf 16.0, PGV04 Ab binding 24.7 and NR1D1 mod conf inactive.
For CCOc1ccc(NC(=O)CCC(=O)c2ccc(Br)cc2)cc1 the results were NR2E3 ag-1 inactive, GalR3 antag inactive, NR2E3 ag-2 inactive, PG9 binder 16, Rev-erbA mod inactive, PG9 binder conf 18 and PGV04 Ab binding 22.
For N/C(=N\c1nc2ccccc2o1)NC(=O)c1ccccc1NC(=O)c1ccccc1 the results were NR2E3 ag-1 inactive, GalR3 antag inactive, NR2E3 ag-2 inactive, PG9 binder 10.9, Rev-erbA mod inactive, PG9 binder conf 11.1 and PGV04 Ab binding 18.9.
For C=CCn1c(NC(=O)c2ccc(C)cc2)nc2ccccc21 the results were NR2E3 ag-1 inactive, GalR3 antag inactive, NR2E3 ag-2 inactive, PG9 binder 39.5, Rev-erbA mod 27.3, PG9 binder conf 26.3, PGV04 Ab binding 40.3 and NR1D1 mod conf inactive.
`COc1ccc(-c2nc3ccc(C4=NNC(=O)CC4C)cc3[nH]2)cc1` (centres undefined) gave Rev-erbA mod inactive.
For Cc1ccc2nc(SCC(=O)Nc3ccc4sc(C)nc4c3)c(C#N)cc2c1 the results were NR2E3 ag-1 inactive, GalR3 antag inactive, NR2E3 ag-2 inactive, PG9 binder 33.4, Rev-erbA mod 73.4, PG9 binder conf 29.5, PGV04 Ab binding 53.9, NR1D1 mod conf 71.4 and RORg DNA counter inactive.
Screening Cc1cccc(NC(=O)N2CCC(N(C)CCC(C)C)CC2)c1 returned Rev-erbA mod inactive.
COC(=O)c1sc(NC(=O)c2c(OC)cccc2OC)c(C#N)c1C was read as NR2E3 ag-1 inactive, GalR3 antag inactive, NR2E3 ag-2 inactive, PG9 binder 14.2, Rev-erbA mod 26.5, PG9 binder conf 19.9, PGV04 Ab binding 28.8 and NR1D1 mod conf 28.9.
`C[C@@H]1OCN(C)[C@H]2C[C@H]3c4[nH]c5cccc(-c6ccccc6)c5c4CCN3C[C@@H]12` gave Rev-erbA mod inactive.
Screening NC1=[N+](Cc2ccccc2)C(Cc2ccccc2)C2C(=C3CCCCC3n3c(=O)n(-c4ccccc4)c(=O)n32)N1 (centres undefined) returned Rev-erbA mod inactive.
For CSc1ccccc1C(=O)OCC(=O)N1CCCCCC1 the results were NR2E3 ag-1 inactive, GalR3 antag inactive, PG9 binder inactive and Rev-erbA mod inactive.
CC(C)CCNC(=O)NC(=O)COC(=O)c1cc(S(=O)(=O)N2CCOCC2)ccc1N1CCCCC1 was read as NR2E3 ag-1 inactive, GalR3 antag inactive, NR2E3 ag-2 inactive, PG9 binder 32, Rev-erbA mod inactive, PG9 binder conf 28 and PGV04 Ab binding 46.
